In brackets after ≈: the same amount, converted by molar mass. Activity calls are given as the source filed them. The rule behind the calls is not given here.
Legend:
Candida albicans = experiment: Antifungal activity against Candida albicans ATCC 10231 up to 250 ug/mL by agar dilution method; assay type: functional, organism-based
How it was run: (§1)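 Agar dilution in Saboureaud-chloramphenicol agar wells. Test agents from DMSO stocks were serially diluted twofold to final 0.10–250 µg/mL, with DMSO ≤2% final. Each well got 5 µL of yeast cell or spore suspension (spores at 10⁶ CFU/mL). Ketoconazole and amphotericin B served as positive controls, with a drug-free blank. Plates were held at 30 °C for 24, 48 or 72 h, set by control growth. MIC = lowest concentration with no visible growth.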

Saccharomyces cerevisiae = experiment: Antifungal activity against Saccharomyces cerevisiae ATCC 9763 up to 250 ug/mL by agar dilution method; assay type: functional, organism-based; how it was run: as §1
Cryptococcus neoformans = experiment: Antifungal activity against Cryptococcus neoformans ATCC 32264 up to 250 ug/mL by agar dilution method; assay type: functional, organism-based; how it was run: as §1
Aspergillus niger = experiment: Antifungal activity against Aspergillus niger ATCC 9029 up to 250 ug/mL by agar dilution method; assay type: functional, organism-based; how it was run: as §1
Aspergillus fumigatus = experiment: Antifungal activity against Aspergillus fumigatus ATCC 26934 up to 250 ug/mL by agar dilution method; assay type: functional, organism-based; how it was run: as §1
Aspergillus flavus = experiment: Antifungal activity against Aspergillus flavus ATCC 9170 up to 250 ug/mL by agar dilution method; assay type: functional, organism-based; how it was run: as §1
Microsporum canis = experiment: Antifungal activity against Microsporum canis C112 after 15 days by agar dilution method; assay type: functional; conditions: 360 h
How it was run: (§2)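 Dermatophytes were kept on Saboureaud dextrose agar slopes and subcultured every 15 days. Spore suspensions were set to 10⁶ CFU/mL, and 5 µL went into Saboureaud-chloramphenicol agar wells. Wells held twofold dilutions from DMSO stocks, final 0.10–250 µg/mL, DMSO ≤2%. Ketoconazole and amphotericin B were positive controls, with a drug-free blank. Incubation was at 30 °C for up to 15 days. MIC = lowest concentration with no visible growth.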

Nannizzia gypsea = experiment: Antifungal activity against Microsporum gypseum C115 after 15 days by agar dilution method; assay type: functional; conditions: 360 h; how it was run: as §2
[1] = system: Trichophyton mentagrophytes; experiment: Antifungal activity against Trichophyton mentagrophytes ATCC 9972 after 15 days by agar dilution method; assay type: functional; conditions: ATCC 9972, 360 h; how it was run: as §2
Trichophyton rubrum = experiment: Antifungal activity against Trichophyton rubrum C113 after 15 days by agar dilution method; assay type: functional; conditions: 360 h; how it was run: as §2
Epidermophyton floccosum = experiment: Antifungal activity against Epidermophyton floccosum C114 after 15 days by agar dilution method; assay type: functional; conditions: 360 h; how it was run: as §2

Row | SMILES | MIC (Microsporum canis) | MIC (Nannizzia gypsea) | MIC [1] | MIC (Trichophyton rubrum) | MIC (Epidermophyton floccosum) | Activity (Candida albicans) | Activity (Saccharomyces cerevisiae) | Activity (Cryptococcus neoformans) | Activity (Aspergillus niger) | Activity (Aspergillus fumigatus) | Activity (Aspergillus flavus)
1 | C=CCc1cc(OC)c(O[C@H](C)[C@@H](O)c2ccc(OC)c(OC)c2)c(OC)c1 (racemic) | 150 µg/mL (≈ 386 µM) | 50 µg/mL (≈ 129 µM) | 150 µg/mL (≈ 386 µM) | 80 µg/mL (≈ 206 µM) | 40 µg/mL (≈ 103 µM) | inactive | inactive | inactive | inactive | inactive | inactive
2 | C=CCc1ccc(OC(C)C(=O)c2ccc(OC)c(OC)c2)c(OC)c1 (racemic) | 250 µg/mL (≈ 701 µM) | 250 µg/mL (≈ 701 µM) | > 250 µg/mL | 250 µg/mL (≈ 701 µM) | 250 µg/mL (≈ 701 µM) | inactive | inactive | inactive | inactive | inactive | inactive
3 | C/C=C/c1ccc(OC(C)C(=O)c2cc(OC)c(OC)c(OC)c2)c(OC)c1 (racemic) | > 250 µg/mL | > 250 µg/mL | > 250 µg/mL | > 250 µg/mL | > 250 µg/mL | inactive | inactive | inactive | inactive | inactive | inactive
4 | C=CCc1cc(OC)c(O[C@@H](C)[C@@H](O)c2cc(OC)c(OC)c(OC)c2)c(OC)c1 (racemic) | 60 µg/mL (≈ 143 µM) | 80 µg/mL (≈ 191 µM) | 50 µg/mL (≈ 119 µM) | 25 µg/mL (≈ 59.7 µM) | 60 µg/mL (≈ 143 µM) | inactive | inactive | inactive | inactive | inactive | inactive
5 | C=CCc1cc(OC)c(O[C@H](C)[C@@H](O)c2ccc3c(c2)OCO3)c(OC)c1 (racemic) | 20 µg/mL (≈ 53.7 µM) | 50 µg/mL (≈ 134 µM) | 100 µg/mL (≈ 269 µM) | > 250 µg/mL | 5 µg/mL (≈ 13.4 µM) | inactive | inactive | inactive | inactive | inactive | inactive
6 | C=CCc1cc(OC)c(OC(C)C(=O)c2ccc(OC)c(OC)c2)c(OC)c1 (racemic) | 250 µg/mL (≈ 647 µM) | > 250 µg/mL | > 250 µg/mL | > 250 µg/mL | > 250 µg/mL | inactive | inactive | inactive | inactive | inactive | inactive
7 | C=CCc1cc(OC)c(OC(C)C(=O)c2cc(OC)c(OC)c(OC)c2)c(OC)c1 (racemic) | 250 µg/mL (≈ 600 µM) | > 250 µg/mL | > 250 µg/mL | > 250 µg/mL | > 250 µg/mL | inactive | inactive | inactive | inactive | inactive | inactive
8 | C=CCc1cc(OC)c(O[C@@H](C)[C@@H](O)c2ccc3c(c2)OCO3)c(OC)c1 (racemic) | 80 µg/mL (≈ 215 µM) | 40 µg/mL (≈ 107 µM) | 200 µg/mL (≈ 537 µM) | 20 µg/mL (≈ 53.7 µM) | 15 µg/mL (≈ 40.3 µM) | inactive | inactive | inactive | inactive | inactive | inactive
9 | C=CCc1cc(OC)c(OC(C)C(=O)c2ccc3c(c2)OCO3)c(OC)c1 (racemic) | > 250 µg/mL | 250 µg/mL (≈ 675 µM) | > 250 µg/mL | > 250 µg/mL | > 250 µg/mL | inactive | inactive | inactive | inactive | inactive | inactive
10 | C=CCc1cc(OC)c(O[C@H](C)[C@@H](O)c2cc(OC)c(OC)c(OC)c2)c(OC)c1 (racemic) [RHAPHIDECURSINOL B] | 50 µg/mL (≈ 119 µM) | 150 µg/mL (≈ 358 µM) | 50 µg/mL (≈ 119 µM) | 25 µg/mL (≈ 59.7 µM) | 50 µg/mL (≈ 119 µM) | inactive | inactive | inactive | inactive | inactive | inactive
11 | C[C@@H]1[C@H](O)[C@@H](C)/C=C/C=C/C=C/C=C/C=C/C=C/C=C/[C@H](O[C@@H]2O[C@H](C)[C@@H](O)[C@H](N)[C@@H]2O)C[C@@H]2O[C@](O)(C[C@@H](O)C[C@@H](O)[C@H](O)CC[C@@H](O)C[C@@H](O)CC(=O)O[C@H]1C)C[C@H](O)[C@H]2C(=O)O [AMPHOTERICIN B] |  |  |  |  | 0.3 µg/mL (≈ 0.325 µM) |  |  |  |  |  | 
12 | CC(=O)N1CCN(c2ccc(OCC3COC(Cn4ccnc4)(c4ccc(Cl)cc4Cl)O3)cc2)CC1 (stereo not given) [KETOCONAZOLE] |  |  |  |  | 15 µg/mL (≈ 28.2 µM) |  |  |  |  |  | 

The next lines start with results.

Row | MIC (Microsporum canis) | MIC (Nannizzia gypsea) | MIC [1] | MIC (Trichophyton rubrum) | MIC (Epidermophyton floccosum) | SMILES | Activity (Candida albicans) | Activity (Saccharomyces cerevisiae) | Activity (Cryptococcus neoformans) | Activity (Aspergillus niger) | Activity (Aspergillus fumigatus) | Activity (Aspergillus flavus)
13 | > 250 µg/mL | 250 µg/mL (≈ 701 µM) | > 250 µg/mL | > 250 µg/mL | > 250 µg/mL | C/C=C/c1ccc(OC(C)C(=O)c2ccc(OC)c(OC)c2)c(OC)c1 (racemic) | inactive | inactive | inactive | inactive | inactive | inactive
14 | 20 µg/mL (≈ 55.8 µM) | 60 µg/mL (≈ 167 µM) | 40 µg/mL (≈ 112 µM) | 20 µg/mL (≈ 55.8 µM) | 25 µg/mL (≈ 69.7 µM) | C=CCc1ccc(O[C@@H](C)[C@@H](O)c2ccc(OC)c(OC)c2)c(OC)c1 (racemic) | inactive | inactive | inactive | inactive | inactive | inactive
15 | 50 µg/mL (≈ 139 µM) | 50 µg/mL (≈ 139 µM) | 150 µg/mL (≈ 418 µM) | 20 µg/mL (≈ 55.8 µM) | 70 µg/mL (≈ 195 µM) | C/C=C/c1ccc(O[C@H](C)[C@@H](O)c2ccc(OC)c(OC)c2)c(OC)c1 (racemic) | inactive | inactive | inactive | inactive | inactive | inactive
16 | 250 µg/mL (≈ 697 µM) | > 250 µg/mL | > 250 µg/mL | 250 µg/mL (≈ 697 µM) | 15 µg/mL (≈ 41.8 µM) | C=CCc1ccc(O[C@H](C)[C@@H](O)c2ccc(OC)c(OC)c2)c(OC)c1 (racemic) | inactive | inactive | inactive | inactive | inactive | inactive
17 | 60 µg/mL (≈ 154 µM) | 60 µg/mL (≈ 154 µM) | 80 µg/mL (≈ 206 µM) | 50 µg/mL (≈ 129 µM) | 25 µg/mL (≈ 64.4 µM) | C/C=C/c1ccc(O[C@H](C)[C@@H](O)c2cc(OC)c(OC)c(OC)c2)c(OC)c1 (racemic) | inactive | inactive | inactive | inactive | inactive | inactive
18 | > 250 µg/mL | > 250 µg/mL | > 250 µg/mL | 125 µg/mL (≈ 322 µM) | 50 µg/mL (≈ 129 µM) | C/C=C/c1ccc(O[C@@H](C)[C@@H](O)c2cc(OC)c(OC)c(OC)c2)c(OC)c1 (racemic) | inactive | inactive | inactive | inactive | inactive | inactive
19 | 40 µg/mL (≈ 103 µM) | 150 µg/mL (≈ 386 µM) | 150 µg/mL (≈ 386 µM) | 40 µg/mL (≈ 103 µM) | 60 µg/mL (≈ 154 µM) | C=CCc1cc(OC)c(O[C@@H](C)[C@@H](O)c2ccc(OC)c(OC)c2)c(OC)c1 (racemic) | inactive | inactive | inactive | inactive | inactive | inactive
20 | 50 µg/mL (≈ 139 µM) | > 250 µg/mL | > 250 µg/mL | > 250 µg/mL | 100 µg/mL (≈ 279 µM) | C/C=C/c1ccc(O[C@@H](C)[C@@H](O)c2ccc(OC)c(OC)c2)c(OC)c1 (racemic) [VIROLIN] | inactive | inactive | inactive | inactive | inactive | inactive

From ChEMBL document CHEMBL1145694, “In vitro evaluation of antifungal properties of 8.O.4'-neolignans” (1997)
